According to ChEMBL document CHEMBL4823320, “SAR of novel benzothiazoles targeting an allosteric pocket of DENV and ZIKV NS2B/NS3 proteases” (Bioorg Med Chem, 2021):
Calls of active or inactive are those of the source. The rule behind the calls is not given here.

What was measured:
[1] = biological target: T1, Nonstructural protein 3 (Zika virus) (UniProt A0A024AXB9); experiment: Inhibition of ZIKV NS2B-NS3 protease expressed in Escherichia coli BL21(DE3) using Boc-Gly-Arg-Arg-AMC as substrate at 200 uM by FRET assay
How it was run: (§1)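 His-tagged NS2B/NS3 protease, purified by Ni affinity and size exclusion, in 50 mM Tris pH 9.0, 20% glycerol, 1 mM CHAPS with 100 µM Boc-Gly-Arg-Arg-AMC. Fluorescence is read every 30 s for 10 min at 25 °C. Percent inhibition is at a single inhibitor concentration of 20, 100 or 200 µM; ≥3 independent measurements.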

[2] = biological target: Genome polyprotein (dengue virus type 2) (UniProt P29990); experiment: Inhibition of DENV2 NS2B-NS3 protease expressed in Escherichia coli BL21(DE3) using Boc-Gly-Arg-Arg-AMC as substrate at 200 uM by FRET assay; how it was run: as §1
Huh-7 = experiment: Cytotoxicity against human Huh-7 cells assessed as cell viability after 96 hrs by CellTiter-Glo Luminescent cell viability assay; format: cell-based; settings: huh-7, 96 h
How it was run: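 Huh7 cells seeded at 4×10^3 per well and treated one day later with 1.25–40 µM compound or DMSO for 96 h. ATP-based luminescent viability read-out, normalized to untreated cells.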

Nonstructural protein 3 = Nonstructural protein 3 (Zika virus, UniProt A0A024AXB9); experiment: Inhibition of ZIKV NS2B-NS3 protease expressed in Escherichia coli BL21(DE3) using Boc-Gly-Arg-Arg-AMC as substrate by FRET assay
How it was run: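 His-tagged ZIKV NS2B/NS3 protease in 50 mM Tris pH 9.0, 20% glycerol, 1 mM CHAPS with 100 µM Boc-Gly-Arg-Arg-AMC. Dilution series 0.01–100 µM, read every 30 s for 10 min at 25 °C. IC50 from a four-parameter fit of hydrolysis rate; mean ± SD of ≥3 independent measurements.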

Genome polyprotein [3] = biological target: T2, Genome polyprotein (dengue virus type 2, UniProt P29990); experiment: Inhibition of DENV2 NS2B-NS3 protease expressed in Escherichia coli BL21(DE3) using Boc-Gly-Arg-Arg-AMC as substrate by FRET assay
How it was run: (§2)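 Recombinant His-tagged NS2B/NS3 protease, expressed in E. coli BL21-Gold (DE3) (1 mM IPTG, 20 °C, 16 h) and purified by Ni affinity and size exclusion. Assayed in 50 mM Tris pH 9.0, 20% glycerol, 1 mM Chaps, with 100 μM Boc-Gly-Arg-Arg-AMC. Fluorescence read every 30 s for 10 min at 25 °C; inhibitor 0.01–100 μM. IC50 from a four-parameter fit of hydrolysis rate; ≥3 independent experiments.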

Trypsin (Homo sapiens) = Trypsin (Homo sapiens) (UniProt P07477+P07478+P35030); experiment: Inhibition of Trypsin (unknown origin) assessed as residual enzyme activity at 20 uM by FRET assay relative to control; format: protein assay
How it was run: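 Trypsin in 50 mM Tris pH 8.0, 100 mM NaCl, 5 mM EDTA with 40 µM Z-Phe-Arg-AMC. Compound at 20 µM, read every 30 s for 10 min at 25 °C. Residual activity is relative to DMSO control; mean ± SD, ≥3 independent measurements.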

[4] = biological target: Prothrombin (Homo sapiens) (UniProt P00734); experiment: Inhibition of Thrombin (unknown origin) assessed as residual enzyme activity at 20 uM by FRET assay relative to control
How it was run: (§3)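 Compound at 20 µM, read every 30 s for 10 min at 25 °C. Residual activity is relative to DMSO control; mean ± SD, ≥3 independent measurements.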

[5] = biological target: Chymotrypsin (Homo sapiens) (UniProt Q99895+P17538+P40313+Q6GPI1); experiment: Inhibition of Chymotrypsin (unknown origin) assessed as residual enzyme activity at 20 uM by FRET assay relative to control; format: protein assay
How it was run: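 α-Chymotrypsin in 50 mM Tris pH 8.0, 100 mM NaCl with Succ-Leu-Tyr-AMC. Compound at 20 µM, read every 30 s for 10 min at 25 °C. Residual activity is relative to DMSO control; mean ± SD, ≥3 independent measurements.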

[6] = biological target: Urokinase-type plasminogen activator (Homo sapiens) (UniProt P00749); experiment: Inhibition of Urokinase plasminogen activator (unknown origin) assessed as residual enzyme activity at 20 uM by FRET assay relative to control
How it was run: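 Urokinase plasminogen activator in 50 mM Tris pH 7.4, 50 mM NaCl, 0.5 mM EDTA with 240 µM Z-Gly-Gly-Arg-AMC. Compound at 20 µM, read every 30 s for 10 min at 25 °C. Residual activity is relative to DMSO control; mean ± SD, ≥3 independent measurements.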

[7] = tested on: Severe acute respiratory syndrome coronavirus 2; experiment: Inhibition of SARS-CoV-2 Main protease assessed as residual enzyme activity at 20 uM by FRET assay relative to control
How it was run: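 Compound at 20 μM; fluorescence read every 30 s for 10 min at 25 °C. Residual activity expressed relative to DMSO control; mean of ≥3 independent measurements.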

[8] = Inhibition of Rhodesain (unknown origin) assessed as residual enzyme activity at 20 uM by FRET assay relative to control
How it was run: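 Compound at 20 µM, fluorescence read every 30 s for 10 min at 25 °C. Residual activity is relative to DMSO control; mean ± SD, ≥3 independent measurements.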

[9] = biological target: T3, Sortase A (Staphylococcus aureus) (UniProt Q9S446); experiment: Inhibition of staphylococcus aureus Sortase A protease assessed as residual enzyme activity at 20 uM by FRET assay relative to control; how it was run: as §3
T3 sequence (whole entry): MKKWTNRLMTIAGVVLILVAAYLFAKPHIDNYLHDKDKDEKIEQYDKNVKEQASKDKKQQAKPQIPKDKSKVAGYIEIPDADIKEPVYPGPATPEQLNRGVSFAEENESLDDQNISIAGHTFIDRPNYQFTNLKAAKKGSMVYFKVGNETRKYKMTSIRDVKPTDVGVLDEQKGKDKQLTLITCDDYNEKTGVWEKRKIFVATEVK

[10] = Chemical stability of compound in tris assay buffer at pH 9 measured after 15 mins by HPLC/MS analysis; format: physicochemical; settings: pH 9, 0.25 h
How it was run: (§4)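 Compound incubated in protease assay buffer (Tris pH 9.0) under simulated assay conditions and analysed by HPLC/MS after 15 min, 90 min and 20 h. Stability is the compound peak integral in the 210 nm UV trace as a proportion of the total integral.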

[11] = Chemical stability of compound in tris assay buffer at pH 9 measured after 90 mins by HPLC/MS analysis; format: physicochemical; settings: pH 9, 1.5 h; how it was run: as §4
[12] = Chemical stability of compound in tris assay buffer at pH 9 measured after 20 hrs by HPLC/MS analysis; format: physicochemical; settings: pH 9, 20 h; how it was run: as §4
[13] = Chemical stability of compound in cell culture conditions at pH 7.4 HEPES buffer measured after 15 mins by HPLC/MS analysis; format: physicochemical; settings: read-out: Stabilty
How it was run: (§5)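 Compound incubated under simulated cell-assay conditions (HEPES pH 7.4) and analysed by HPLC/MS after 15 min, 90 min and 20 h. Stability is the compound peak integral in the 210 nm UV trace as a fraction of the total integral.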

[14] = Chemical stability of compound in cell culture conditions at pH 7.4 HEPES buffer measured after 90 mins by HPLC/MS analysis; format: physicochemical; settings: read-out: Stabilty; how it was run: as §5
[15] = Chemical stability of compound in cell culture conditions at pH 7.4 HEPES buffer measured after 20 hrs by HPLC/MS analysis; format: physicochemical; settings: read-out: Stabilty; how it was run: as §5
dengue virus type 2 = experiment: Antiviral activity against DENV2 New Guinea C infected in human Huh7 cells assessed as decrease in viral RNA expression at 10 uM measured up to 72 hrs by firefly luciferase assay; format: functional, organism-based; settings: Huh-7, time hrs <=72
How it was run: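 Huh7 cells electroporated with in vitro transcribed DENV2 NGC subgenomic replicon RNA (firefly luciferase), 4×10^6 cells per 10 µg RNA. Compound at 10 µM or DMSO is added 4 h post-electroporation in medium with 15 mM HEPES and replenished at 48 h. Lysates are taken at 4–96 h and replication is expressed relative to the 4 h input value. Duplicate luminometer reads; mean ± SD, n = 3.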

Zika virus [16] = experiment: Antiviral activity against ZIKV H/PF/2013 infected in human Huh7 cells assessed as decrease in viral RNA expression at 10 uM measured up to 72 hrs by renilla luciferase assay; format: functional, organism-based; settings: Huh-7, time hrs <=72
How it was run: (§6)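 Huh7 cells electroporated with in vitro transcribed ZIKV H/PF/2013 subgenomic replicon RNA (Renilla luciferase, coelenterazine substrate). Compound at 10 µM or DMSO is added 4 h post-electroporation in medium with 15 mM HEPES and replenished at 48 h. Lysates are taken at 4, 24, 48, 72 and 96 h and normalized to the 4 h input value. Duplicate reads; mean ± SD, n = 3.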

Zika virus [17] = experiment: Antiviral activity against ZIKV H/PF/2013 infected in human Huh7 cells assessed as decrease in viral RNA expression at 10 uM measured up to 96 hrs by renilla luciferase assay; format: functional, organism-based; settings: Huh-7, time hrs <=96; how it was run: as §6
[18] = Inhibition of DENV2 NS2B-NS3 protease T120A/N167Q mutant expressed in Escherichia coli BL21(DE3) using Boc-Gly-Arg-Arg-AMC as substrate by FRET assay; design: species or system dengue virus type 2; how it was run: as §2
[19] = biological target: T1, Nonstructural protein 3 (Zika virus); experiment: Inhibition of ZIKV NS2B-NS3 protease expressed in Escherichia coli BL21(DE3) using Boc-Gly-Arg-Arg-AMC as substrate at 100 uM by FRET assay; how it was run: as §1
[20] = biological target: Genome polyprotein (dengue virus type 2) (UniProt P29990); experiment: Inhibition of DENV2 NS2B-NS3 protease expressed in Escherichia coli BL21(DE3) using Boc-Gly-Arg-Arg-AMC as substrate at 100 uM by FRET assay; how it was run: as §1
Genome polyprotein [21] = biological target: T2, Genome polyprotein; experiment: Binding affinity to DENV2 NS2B-NS3 protease by Dixon plot analysis
How it was run: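 Fluorogenic DENV2 NS2B/NS3 assay run in 50 mM Tris pH 9.0, 20% glycerol, 1 mM Chaps, with IC50 determined at several Boc-Gly-Arg-Arg-AMC concentrations (50–200 μM). Kinetic fluorescence read at 25 °C for 10 min. Mode of inhibition assessed and apparent Ki derived by Dixon plot analysis.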

For `O=C(Nc1ccccc1)c1cc2cc(O)ccc2o1`, the inhibition [1] was “inactive” and the inhibition [2] was “inactive”.
`Nc1cc2cc(C(=O)Nc3ccccc3)oc2cc1O` showed an inhibition [1] of 52% and an inhibition [2] of 34%.
In the case of `O=C(Nc1nc2cc(O)c(O)cc2s1)C(c1ccccc1)c1ccccc1`, the Activity (Huh-7) is reported as “Non-Toxic”, the IC50 (Nonstructural protein 3) is reported as 950 nM and the IC50 (Genome polyprotein [3]) is reported as 11.1 µM. For the same compound, the Activity (Trypsin (Homo sapiens)) was 85%, the Activity [4] was 95% and the Activity [5] was 96%. It also gave an Activity [6] of 62%, an Activity [7] of 77% and an Activity [8] of 86%. It also gave an Activity [9] of 73%, a Stabilty [10] of 83% and a Stabilty [11] of 83%. It also gave a Stabilty [12] of 83%, a remaining at 0.25 h [13] of 95% and a remaining at 1.5 h [14] of 95%. The remaining at 20 h [15] was 95% and the Activity (dengue virus type 2) was “Active”.
For `COc1cc2nc(NC(=O)C(c3ccccc3)c3ccccc3)sc2cc1OC`, the Activity (Zika virus [16]) was “inactive” and the Activity (dengue virus type 2) was “Active”.
For `O=C(Nc1ccccc1)c1cc2cc(O)c(O)cc2o1`, the Activity (Huh-7) was “Non-Toxic”, the Activity (Zika virus [17]) was “Active” and the IC50 (Nonstructural protein 3) was 1040 nM. It also gave an IC50 (Genome polyprotein [3]) of 0.69 µM, an Activity (Trypsin (Homo sapiens)) of 96% and an Activity [4] of 97%. For the same compound, the Activity [5] was 58%, the Activity [6] was 91% and the Activity [7] was 52%. It also gave an Activity [8] of 93%, an Activity [9] of 64% and a Stabilty [10] of 83%. The Stabilty [11] was 83%, the Stabilty [12] was 83% and the remaining at 0.25 h [13] was 95%. For the same compound, the remaining at 1.5 h [14] was 95%, the remaining at 20 h [15] was 95% and the Activity (dengue virus type 2) was “Active”. It also gave an IC50 [18] of 0.73 µM.
For `O=C(Nc1ccccc1)c1cc2c(O)cc(O)cc2o1`, the inhibition [19] was 62% and the inhibition [20] was 51%.
Work on `O=C(Nc1ccccc1)c1cc2cc([N+](=O)[O-])c(O)cc2o1` yielded an inhibition [1] of 48% and an inhibition [2] of 19%.
For `O=C(Nc1ccccc1)c1cc2ccc(O)cc2o1`, the inhibition [1] was “inactive” and the inhibition [2] was “inactive”.
In the case of `COc1cc2nc(NC(=O)c3ccc(I)cc3)sc2cc1OC`, the Activity (dengue virus type 2) is reported as “Active”.
For `O=C(Nc1nc2cc(O)c(O)cc2s1)c1ccc(I)cc1`, the Activity (Huh-7) was “Non-Toxic”, the Activity (Zika virus [17]) was “Active” and the IC50 (Nonstructural protein 3) was 670 nM. The IC50 (Genome polyprotein [3]) was 4.38 µM, the Activity (Trypsin (Homo sapiens)) was 94% and the Activity [4] was 65%. It also gave an Activity [5] of 79%, an Activity [6] of 100% and an Activity [7] of 89%. The Activity [8] was 77%, the Activity [9] was 74% and the Stabilty [10] was 83%. The Stabilty [11] was 83%, the Stabilty [12] was 83% and the remaining at 0.25 h [13] was 95%. The remaining at 1.5 h [14] was 95%, the remaining at 20 h [15] was 95% and the Activity (dengue virus type 2) was “Active”. It also gave an IC50 [18] of 8.01 µM and a Ki (Genome polyprotein [21]) of 7.67 µM.
